Sampled rows, rich in hits. Any-hit rate of the full collection: about 1.9%.
M4 antag = antagonists of human muscarinic M4 receptor (CHRM4); CHO-hM4 cells, ACh EC80, Fluo-8 calcium fluorescence; inhibition, % at 3 µM; P08173; actives 0.73% (n = 360,000);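 active means inhibition above its plate's cutoff, the mean inhibition of sample wells plus 3 SD, cut at about 27% in these data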;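 further: 0% = acetylcholine EC80 with DMSO and 100% = DMSO without agonist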
CHRM5 agonist = CHRM5 agonism in calcium assay; activation, % at 3 µM; CHO-K1 hM5 cells, Fluo-8 calcium fluorescence; 0% DMSO wells, 100% maximal acetylcholine response; AID 624037; actives 0.19% (n = 360,000);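 active means activation above the run's mean over test compounds plus 3 SD, cut at about 23% in these data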;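 further: signal is peak over basal fluorescence ratio across the kinetic read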
Target sequence (P08912 whole entry, looked up): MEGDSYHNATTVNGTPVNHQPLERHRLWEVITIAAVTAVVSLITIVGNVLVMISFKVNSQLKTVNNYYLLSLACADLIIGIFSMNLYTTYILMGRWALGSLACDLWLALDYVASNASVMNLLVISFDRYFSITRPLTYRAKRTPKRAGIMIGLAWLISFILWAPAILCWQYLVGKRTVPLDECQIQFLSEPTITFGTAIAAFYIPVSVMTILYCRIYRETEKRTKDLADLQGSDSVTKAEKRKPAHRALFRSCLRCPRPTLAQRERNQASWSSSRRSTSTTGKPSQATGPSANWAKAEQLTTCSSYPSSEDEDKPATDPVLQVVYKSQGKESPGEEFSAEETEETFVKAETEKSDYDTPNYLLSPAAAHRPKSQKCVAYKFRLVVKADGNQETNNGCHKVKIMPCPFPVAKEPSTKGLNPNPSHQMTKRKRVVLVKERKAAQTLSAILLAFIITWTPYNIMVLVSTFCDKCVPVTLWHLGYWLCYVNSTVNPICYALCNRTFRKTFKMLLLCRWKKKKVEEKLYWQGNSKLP
M4 ag = CHRM4 agonism in calcium assay. CHO-K1 hM4/Gqi5, Fluo-8 calcium fluorescence; vehicle 0%, full acetylcholine response 100%. activation, % at 3 µM. actives 0.14% (n = 360,000). P08173. AID 624127;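 active means activation above the run mean over all test wells plus 3 SD, cut at about 32% in these data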;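 further: peak over basal fluorescence ratio per well then scaled between controls; 0% = DMSO wells and 100% = acetylcholine at EC100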
M4 PAM = CHRM4 positive allosteric modulation; AID 624126; CHO-K1 hM4/Gqi5, Fluo-8 calcium fluorescence, ACh EC20; 0% = ACh EC20, 100% = maximal ACh; activation, % at 3 µM; actives 0.4% (n = 360,000); P08173;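 active means activation above its plate's cutoff, the mean activation of sample wells plus 3 SD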
CHRM5 PAM = CHRM5 positive allosteric modulation; activation, % at 3 µM; CHO-K1 hM5, Fluo-8 calcium, ACh EC20 PAM; 0% = ACh EC20, 100% = ACh EC100; actives 0.3% (n = 360,000); AID 624038;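 active means activation above the run cutoff, the mean activation of all test compounds plus 3 SD, cut at about 18% in these data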
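Probe or stimulus: acetylcholine, EC20 level; Assay system: human M5 receptor in CHO-K1 cells; Schedule: compound preincubation 140 s before EC20 acetylcholine addition; Technique: intracellular calcium via Fluo-8 fluorescence; Dosing: single-point, 3 µM nominal; Read-out basis: percent activation from peak-over-basal fluorescence ratio, scaled EC20-to-EC100 acetylcholine; Repeats: one well per compound, no replicates.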
M5 antag = CHRM5 antagonism in calcium assay | P08912 | CHO-hM5 cells, Fluo-8 calcium fluorescence, ACh EC80 | inhibition, % at 3 µM | actives 0.59% (n = 360,000) | AID 624040;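 active means inhibition above a per-plate cutoff, the mean of that plate's test compounds plus 3 SD, cut at about 27% in these data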;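 further: 0% = acetylcholine EC80 with DMSO and 100% = DMSO without agonist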
* hit, by the source's call.

SMILES	M4 antag	CHRM5 agonist	M4 ag	M4 PAM	CHRM5 PAM	M5 antag
CC(C)NC(=O)C1(C)CN(S(C)(=O)=O)CC(=O)N1Cc1cccs1 (stereo unspecified)	-3	2	2	25*	10	-11
Cc1ccc(NC(=O)C2CCN(S(=O)(=O)c3c(C)nn(C)c3C)CC2)c(Cl)c1	-5	-6	2	1	2	-6
CCOC(=O)c1ccc(NC(=O)CSc2nnc(-c3cccs3)n2CC)cc1	-2	3	1	12	-2	1
Cc1ccc(S(=O)(=O)Nc2ccc3c(c2)nc(CCN2CCN(c4ccccn4)CC2)n3C)cc1	17	-9	5	-12	-6	14
Cc1cc(NC(=O)CSCC(=O)Nc2ccc(Cl)c(C(F)(F)F)c2)no1	-5	2	4	0	-8	10
COc1ccc(N(CC(=O)NCc2ccc(F)cc2)S(=O)(=O)c2c(C)n[nH]c2C)cc1	2	-2	3	-2	3	6
COc1ccc(S(=O)(=O)Nc2ccc(F)cc2F)cc1C(=O)N1CCOCC1	-24	-2	0	0	-1	4
O=C1/C(=C/c2ccc(N3CCCC3)cc2)NC(=S)N1C1CC1	36*	69*	46*	-27	-18	54*
S=c1[nH]nc(-c2ccco2)n1-c1cccc2ccccc12	5	2	1	6	46*	13
Cn1c(=O)c2[nH]c(C3CCCC3)nc2n(C)c1=O	101*	1	1	-20	-4	0
CN(C(=O)c1cc2ccccc2o1)c1c(N)n(Cc2ccccc2)c(=O)[nH]c1=O	1	-1	1	5	-6	17
COC(=O)c1c(C(=O)OC)c2c(-c3ccccc3)cc3cccc1n32	1	9	7	-5	-5	32*
C#CC(C)OCC1CNC(=S)O1 (stereo unspecified)	-8	0	0	0	-4	2
Cc1ccc(S(=O)(=O)Nc2cccc3ncccc23)cc1	-5	-1	4	12	-2	-1
CC(=O)OC[C@@H]1CN(Cc2ccccc2)C[C@H](n2cnc3c(N4CCN(c5ccccc5)CC4)ncnc32)O1	-10	0	7	-9	-3	5
C=CCN1C(=O)c2ccccc2Sc2ccc(C(=O)N3CCN(C)CC3)cc21	4	-1	1	0	0	0
Cn1c(=O)[nH]c(=O)c2c1nc([N+](=O)[O-])n2Cc1ccccc1	-24	7	1	41*	4	2
O=C(NCC1OCCCN1S(=O)(=O)c1ccc(F)cc1)C(=O)NC1CCCC1 (stereo unspecified)	-2	-3	2	-2	-2	5
CCOC(=O)C1=CCN(S(=O)(=O)c2ccc(C)cc2)C1c1cccc(F)c1 (stereo unspecified)	-2	-4	0	-5	-4	3
CC(C)(C)CN1CCC(Oc2cccc(C(=O)N3CCNC(=O)C3(C)C)c2)CC1	24	-11	1	-14	-10	31*
Cc1cccc(C(=O)NC(=S)NNC(=O)c2cccs2)c1	15	6	6	-8	-8	11
CC(OC(=O)C1CCCCC1)C(=O)Nc1ccc(S(N)(=O)=O)cc1 (stereo unspecified)	-25	0	1	22*	1	-11
Nc1nc(NCC2CCCO2)nc(Nc2cccc(Cl)c2)c1[N+](=O)[O-] (stereo unspecified)	1	5	1	5	8	-1
CS(=O)(=O)Nc1ccc2c(c1)[C@H]1C[C@H](CC(=O)NCc3cccc(F)c3)O[C@@H](CO)[C@H]1O2	-2	1	0	2	2	-5
Cc1csc(=O)n1CCC(=O)N(C)Cc1c(F)cccc1Cl	-5	0	1	4	8	8
SMILES	M4 antag	CHRM5 agonist	M4 ag	M4 PAM	CHRM5 PAM	M5 antag
O=C1/C(=C/c2ccc3c(c2)OCO3)SC(=S)N1CCC(=O)N(CCO)c1ccccc1	-7	82*	6	-1	-14	67*
Cc1sc2nc(CSCC(=O)Nc3ccccc3C#N)[nH]c(=O)c2c1C	-6	1	1	38*	3	-1
CC(=O)c1ccccn1	-10	2	1	1	0	3
CC(C)(C)n1nnnc1C(c1ccccc1)N1CCN(C/C=C/c2ccccc2)CC1 (stereo unspecified)	28*	-7	1	-15	-22	68*
CCCS(=O)(=O)NC(=O)C1(C)CCCN(C(=O)COCc2ccccc2)C1 (stereo unspecified)	4	0	0	1	0	-1
CN(C)CCOC(=O)C1(c2ccccc2)CCOCC1	9	-11	0	-6	-28	13
Cc1cccc(C)c1NC(=O)CS(=O)CC(=O)NCC1OCCc2ccccc21 (stereo unspecified)	-6	2	1	8	23*	4
O=S(=O)(c1cccc2cnccc12)N1CCCNCC1	-2	-1	1	-3	-4	4
CCCNC(=O)N1C2=NC(C(=O)OC)=C(C(=O)OC)[C@@H]3N(Cc4ccccc4)c4ccccc4[C@]23C[C@H]1CO	7	7	0	10	20*	-9
Cc1cc(N2C(=O)c3ccc(C(=O)Nc4ccccc4O)cc3C2=O)no1	-2	-5	0	2	-5	28*
c1ccc(COc2ncnc3c2ncn3CCCN2CCN(Cc3cccc4ccccc34)CC2)cc1	-13	-1	23	-13	-6	0
CC1CN(C(=O)CCC(=O)NCCCN2CCN(Cc3ccccc3)CC2)c2cc(Cl)ccc2O1 (stereo unspecified)	16	-10	2	-9	-2	10
CCOC(=O)N1CCN(C(=O)CNC(=O)Cn2cnc3ccccc3c2=O)CC1	14	-3	0	21*	8	3
O=C(NNC1CC(=O)N(c2ccc(Br)cc2)C1=O)c1ccco1 (stereo unspecified)	-4	-2	5	9	-5	5
C/C(=N\NC(=O)c1cc(-c2cccc([N+](=O)[O-])c2)n[nH]1)c1ccccc1O	3	-1	2	7	-10	22
COc1ccc(CCNc2nc(-c3cccnc3)nc3ccccc23)cc1OC	28*	0	15	-19	-15	39*
COc1ccc(Nc2ncc(C(=O)N3CCN(Cc4ccccc4)CC3)c3ccccc23)cc1	28*	4	23	-28	-19	20
CCOC(=O)CC(=O)Nc1ccccc1C(=O)O	-1	0	1	25*	-3	0

Screens (PubChem)
